# Source: ChEMBL document CHEMBL4811241, “Revisiting Pyrazolo[3,4-d]pyrimidine Nucleosides as Anti-Trypanosoma cruzi and Antileishmanial Agents” (J Med Chem, 2021)
# pEC50, pIC50: −log10 of the molar value.
# How the values were obtained:
# [1] = Selectivity index, ratio of CC50 for Swiss mouse peritoneal macrophages to IC50 for antileishmanial activity against amastigote form of Leishmania infantum MHOM/MA(BE)/67 infected in Swiss mouse peritoneal macrophages; assay type: toxicity; details: read-out: Ratio CC50/IC50
# Procedure, shortened: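 Ratio of macrophage CC50 to L. infantum amastigote IC50, both taken from the same 5-day macrophage assay.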
# [2] = Selectivity index, ratio of CC50 for human MRC-5 SV2 cells to IC50 for antitrypanosomal activity against nifurtimox-sensitive Trypanosoma cruzi Tulahuen CL2 infected in human MRC-5 SV2 cells; assay type: toxicity, cell-based; details: read-out: Ratio CC50/IC50
# Procedure, shortened: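 Ratio of MRC-5SV2 CC50 (3-day resazurin assay) to IC50 against T. cruzi amastigotes in MRC-5SV2 cells (7-day CPRG assay).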
# [3] = Cytotoxicity against Swiss mouse peritoneal macrophages assessed as cell detachment, lysis and granulation measured after 5 days by microscopic analysis; assay type: cell-based, Peritoneal macrophage; details: time 5 day
# Procedure, shortened: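 Scored within the Leishmania macrophage assay over 5 days: detachment, lysis and granulation judged semi-quantitatively by microscopy across at least 500 cells. CC50 derived from % reduction in normal cells versus untreated wells.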
# [4] = Cytotoxicity against human MRC-5 SV2 cells assessed as reduction in cell growth measured after 3 days by resazurin dye based fluorometric analysis; details: time 3 day
# [5] = tested on: Leishmania infantum; experiment: Antileishmanial activity against amastigote form of Leishmania infantum MHOM/MA(BE)/67 infected in Swiss mouse peritoneal macrophages assessed as reduction in parasite growth treated at 2 hrs post-infection and measured after 5 days by Giemsa staining based microscopic analysis; assay type: functional, organism-based; details: MHOM/MA(BE)/67, Peritoneal macrophage
# Procedure, shortened: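 Swiss mouse peritoneal macrophages, harvested after 2-day potato-starch stimulation, infected 48 h after plating; compounds added 2 h post-infection.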
# [6] = tested on: Trypanosoma cruzi; experiment: Antitrypanosomal activity against nifurtimox-sensitive Trypanosoma cruzi Tulahuen CL2 infected in human MRC-5 SV2 cells assessed as inhibition of parasite growth measured after 7 days by spectrophotometric analysis; assay type: functional, organism-based; details: Tulahuen CL2, MRC-5 SV2, 168 h
# [7] = tested on: Trypanosoma cruzi; experiment: Antitrypanosomal activity against intracellular amastigote form of Trypanosoma cruzi Y infected in Swiss Webster mouse cardiomyocytes assessed as inhibition of parasite growth incubated for 48 hrs by Giemsa staining based microscopic analysis; assay type: functional, organism-based; details: Cardiac muscle cell
# Procedure, shortened: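 Primary 2D mouse embryo cardiac cell cultures, infected for 24 h, then washed and exposed for 48 h at 37 °C to a serial dilution. Cells fixed and stained with Giemsa; infected cells and parasites per infected cell scored in 200 host cells. Activity expressed from the inhibition index; two independent experiments run in duplicate.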
# [8] = Cytotoxicity against Swiss Webster mouse 2D cardiomyocytes assessed as reduction in cell viability measured after 48 hrs by PrestoBlue assay; design: species or system Cardiac Muscle Cell; details: read-out: LC50
# Procedure, shortened: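 Mouse embryo heart cells as monolayer (2D) or 3D aggregates (25 × 10³ cells/well on 1% agarose). Uninfected cultures exposed 48 h to rising concentrations. Morphology checked by light microscopy; viability read by PrestoBlue; CC₅₀ determined.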
# [9] = tested on: Trypanosoma cruzi; experiment: Antitrypanosomal activity against Trypanosoma cruzi Y bloodstream trypomastigotes assessed as inhibition of parasite growth incubated for 24 hrs by light microscopy; assay type: functional, organism-based
# [10] = tested on: Trypanosoma brucei rhodesiense; experiment: Antitrypanosomal activity against Trypanosoma brucei rhodesiense STIB900 measured after 6 hrs by alamar blue dye based fluorimetry analysis; assay type: functional, organism-based; details: STIB900, 6 h
SMILES,selectivity ratio [1],selectivity ratio [2],CC50 at 120 h [3] [µM],CC50 at 72 h [4] [µM],pIC50 [5],pIC50 [6],pIC50 [7],CC50 at 48 h [8] [µM],pIC50 [9],pEC50 [10]
Nc1ncnc2c1c(-c1ccncc1)nn2[C@@H]1O[C@H](CO)[C@@H](O)[C@H]1O,> 3,> 3,> 64,> 64,4.60,4.67,–,–,–,–
Nc1ncnc2c1c(-c1c[nH]nn1)nn2[C@@H]1O[C@H](CO)[C@@H](O)[C@H]1O,> 1,1,> 64,0.6,4.37,6.37,–,–,–,–
Nc1ncnc2c1c(Br)nn2[C@@H]1O[C@H](CO)[C@@H](F)[C@H]1O,1,–,0.13,0.23,7.10,5.97,–,–,–,–
Oc1ncnc2[nH]ncc12 [ALLOPURINOL],> 18,> 7,> 64,> 64,5.45,5.01,–,–,–,–
Nc1ncnc2c1c(Br)nn2[C@@H]1O[C@H](CO)[C@@H](O)[C@H]1O,> 2,> 15,> 64,> 64,4.53,5.36,–,–,–,–
C=C(C)c1nn([C@@H]2O[C@H](CO)[C@@H](O)[C@H]2O)c2ncnc(N)c12,1,< 1,32,0.35,4.62,4.53,–,–,–,–
O=c1[nH]cnc2c1cnn2[C@@H]1O[C@H](CO)[C@@H](O)[C@H]1O,10,9,> 64,> 64,5.18,5.14,–,–,–,–
Nc1ncnc2c1cnn2[C@@H]1O[C@H](CO)[C@@H](O)[C@H]1O,> 60,> 219,> 64,> 64,5.97,6.54,5.61,> 500,< 4.09,–
Nc1ncnc2c1c(Oc1ccccc1)nn2[C@@H]1O[C@H](CO)[C@@H](O)[C@H]1O,> 2,–,> 64,> 64,4.49,< 4.19,–,–,–,–
Cc1ccc(-c2nn([C@@H]3O[C@H](CO)[C@@H](O)[C@H]3O)c3ncnc(N)c23)s1,> 1,> 9,> 64,> 64,≤ 4.49,5.15,–,–,–,–
Nc1ncnc2[nH]ncc12,> 355,5,> 64,2.46,6.74,6.24,–,–,–,–
Nc1ncnc2c1c(C#Cc1ccccc1)nn2[C@@H]1O[C@H](CO)[C@@H](O)[C@H]1O,> 1,> 2,> 64,> 64,4.31,4.53,–,–,–,–
C=Cc1nn([C@@H]2O[C@H](CO)[C@@H](O)[C@H]2O)c2ncnc(N)c12,3,–,32,> 64,4.90,< 4.19,–,–,–,–
NCc1nn([C@@H]2O[C@H](CO)[C@@H](O)[C@H]2O)c2ncnc(N)c12,4,5,8,59.3,5.70,4.95,–,–,–,–
Nc1ncnc2c1ccn2[C@@H]1O[C@H](CO)[C@@H](O)[C@H]1O [TUBERCIDIN],–,–,–,–,–,–,–,–,–,7.44
Nc1ncnc2c1c(-c1ccccn1)nn2[C@@H]1O[C@H](CO)[C@@H](O)[C@H]1O,1,1,> 64,36.4,≤ 4.29,4.52,–,–,–,–
Nc1ncnc2c1c(N)nn2[C@@H]1O[C@H](CO)[C@@H](O)[C@H]1O,1,3,8,23,5.17,5.12,–,–,–,–
